Measured values: PMC9037101 (RSC Advances, 2021)

Experiments:
[1] = Stability of the analytes in rat plasma QC samples; assay type: in vitro ADME; details: for Free-thaw stability: Measured concentration / Free-thaw stability: Accuracy: 3 free thaw cycles; for Free-thaw stability: Accuracy / Long-tern stability: Accuracy: relative error; for Long-tern stability: Accuracy / Long-tern stability: Measured concentration: −20 °C for 21 d; for Short-tern stability: Measured concentration: room temperature for 8 h
Procedure, shortened: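 Rat (SD male) plasma QC samples at low, medium and high levels, six replicates each. Storage conditions: 4 h at room temperature after preparation, 8 h at room temperature (short-term), 21 days at −20 °C (long-term), and three freeze (−20 °C)/thaw (room temperature) cycles over three consecutive days. Samples were methanol-precipitated with internal standard and measured by HPLC-MS/MS. Stability was reported as relative error.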

[2] = assay type: in vivo, Sprague-Dawley (SD) rats; details: for AUC(0-inf) / AUC(0-t) / Cmax / Tmax / half-life: male, Sprague-Dawley, plasma, po, 15 mL kg^−1; for AUC(0-inf) / AUC(0-t) / Cmax / Tmax / half-life / absorption into blood (in words): rat; for absorption into blood (in words): oral administration of extract
[3] = double-peak phenomenon, rat plasma, oral extract

Row | SMILES | Free-thaw stability: Measured concentration ([1]; high QC spiked concentration) | Free-thaw stability: Measured concentration ([1]; low QC spiked concentration) | Free-thaw stability: Measured concentration ([1]; medium QC spiked concentration) | Free-thaw stability: Accuracy ([1]; high QC spiked concentration) | Free-thaw stability: Accuracy ([1]; low QC spiked concentration) | Free-thaw stability: Accuracy ([1]; medium QC spiked concentration) | Long-tern stability: Accuracy ([1]; high QC spiked concentration) | Long-tern stability: Accuracy ([1]; low QC spiked concentration) | Long-tern stability: Accuracy ([1]; medium QC spiked concentration) | Short-tern stability: Measured concentration ([1]; high QC spiked concentration) | Short-tern stability: Measured concentration ([1]; low QC spiked concentration) | Short-tern stability: Measured concentration ([1]; medium QC spiked concentration) | Long-tern stability: Measured concentration ([1]; high QC spiked concentration) | Long-tern stability: Measured concentration ([1]; low QC spiked concentration) | Long-tern stability: Measured concentration ([1]; medium QC spiked concentration) | AUC(0-inf) [2] | Cmax [2] | Tmax [2] | half-life [2] | absorption into blood (in words) [2] | further results
1 | O=c1c(O)c(-c2ccc(O)c(O)c2)oc2cc(O)cc(O)c12 [Quercetin, quercetin] | 67.46 ± 2.42 ng/mL | 2.78 ± 0.89 ng/mL | 17.48 ± 1.19 ng/mL | 4.62% | 5.30% | 6.72% | 6.02% | 3.03% | 5.43% | 66.98 ± 7.47 ng/mL | 2.80 ± 1.62 ng/mL | 17.12 ± 1.22 ng/mL | 68.36 ± 3.68 ng/mL | 2.72 ± 0.32 ng/mL | 17.27 ± 2.69 ng/mL | 18.2 ng·h/mL | 20.1 ± 24.9 ng/mL | 5 min | 46.03 ± 0.09 min | rapidly absorbed | AUC(0-t) [2]: 9.31 ng·h/mL
2 | O=c1cc(-c2ccc(O)cc2)oc2cc(O)cc(O)c12 [Apigenin, apigenin] | 494.36 ± 4.99 ng/mL | 7.34 ± 0.32 ng/mL | 124.68 ± 6.33 ng/mL | 5.51% | 3.67% | 6.63% | 3.51% | 7.06% | 6.48% | 490.89 ± 7.31 ng/mL | 7.17 ± 1.91 ng/mL | 123.78 ± 2.47 ng/mL | 484.98 ± 5.09 ng/mL | 7.58 ± 0.51 ng/mL | 124.51 ± 4.02 ng/mL |  | 146 ± 14.9 ng/mL | 180 min | 298.5 ± 0.16 min | absorbed very slowly | time of first peak of the plasma concentration–time curve [2, 3]: 5 min; time of second peak of the plasma concentration–time curve [2, 3]: 180 min
3 | COc1ccc(-c2cc(=O)c3c(O)cc(O)cc3o2)cc1 [Acacetin, acacetin] | 108.48 ± 6.51 ng/mL | 4.81 ± 0.22 ng/mL | 26.99 ± 4.36 ng/mL | 6.21% | 4.11% | 3.13% | 3.46% | 4.11% | 1.38% | 107.02 ± 3.38 ng/mL | 4.69 ± 0.36 ng/mL | 27.31 ± 5.34 ng/mL | 105.68 ± 9.65 ng/mL | 4.81 ± 0.27 ng/mL | 26.53 ± 3.21 ng/mL | 17.7 ng·h/mL | 31.9 ± 17.6 ng/mL | 10 min | 96.87 ± 0.12 min | rapidly absorbed | AUC(0-t) [2]: 15.3 ng·h/mL
4 | O=c1cc(-c2ccc(O)c(O)c2)oc2cc(O)cc(O)c12 [Luteolin, luteolin] | 258.35 ± 4.86 ng/mL | 6.60 ± 0.18 ng/mL | 66.03 ± 2.64 ng/mL | 4.35% | 4.43% | 6.21% | 5.43% | 6.01% | 8.32% | 260.55 ± 0.49 ng/mL | 6.76 ± 0.18 ng/mL | 64.88 ± 0.92 ng/mL | 261.02 ± 4.65 ng/mL | 6.7 ± 0.76 ng/mL | 67.34 ± 3.63 ng/mL | 35.4 ng·h/mL | 77.4 ± 25.7 ng/mL | 5 min | 36.08 ± 0.24 min |  | 

The next lines start with results.

Row | Free-thaw stability: Measured concentration ([1]; high QC spiked concentration) | Free-thaw stability: Measured concentration ([1]; low QC spiked concentration) | Free-thaw stability: Measured concentration ([1]; medium QC spiked concentration) | Free-thaw stability: Accuracy ([1]; high QC spiked concentration) | Free-thaw stability: Accuracy ([1]; low QC spiked concentration) | Free-thaw stability: Accuracy ([1]; medium QC spiked concentration) | Long-tern stability: Accuracy ([1]; high QC spiked concentration) | Long-tern stability: Accuracy ([1]; low QC spiked concentration) | Long-tern stability: Accuracy ([1]; medium QC spiked concentration) | Short-tern stability: Measured concentration ([1]; high QC spiked concentration) | Short-tern stability: Measured concentration ([1]; low QC spiked concentration) | Short-tern stability: Measured concentration ([1]; medium QC spiked concentration) | Long-tern stability: Measured concentration ([1]; high QC spiked concentration) | Long-tern stability: Measured concentration ([1]; low QC spiked concentration) | Long-tern stability: Measured concentration ([1]; medium QC spiked concentration) | AUC(0-inf) [2] | Cmax [2] | Tmax [2] | half-life [2] | absorption into blood (in words) [2] | SMILES | further results
5 | 437.7 ± 10.02 ng/mL | 6.2 ± 1.88 ng/mL | 110.30 ± 8.24 ng/mL | 4.58% | 2.48% | 7.54% | 2.55% | 4.30% | 4.68% | 426.82 ± 18.15 ng/mL | 6.36 ± 6.81 ng/mL | 108.48 ± 7.41 ng/mL | 429.20 ± 19.79 ng/mL | 6.31 ± 5.88 ng/mL | 107.37 ± 9.98 ng/mL |  | 131 ± 18.3 ng/mL | 5 min |  | rapidly absorbed | C[C@@H]1O[C@@H](OC[C@H]2O[C@@H](Oc3c(-c4ccc(O)c(O)c4)oc4cc(O)cc(O)c4c3=O)[C@H](O)[C@@H](O)[C@@H]2O)[C@H](O)[C@H](O)[C@H]1O [Rutin] | AUC(0-t) [2]: 50.7 ng·h/mL; AUC0–∞ (mean ± SD) ([2]; rat plasma, single oral administration of extract 15 mL kg^−1, n = 6): 3039.62 ± 54.07 ng/L/h
6 | 2132.91 ± 11.91 ng/mL | 2.1 ± 0.14 ng/mL | 544.87 ± 4.54 ng/mL | 5.21% | 3.45% | 4.92% | 6.94% | 1.97% | 4.16% | 2150.14 ± 11.92 ng/mL | 2.11 ± 0.13 ng/mL | 548.82 ± 2.92 ng/mL | 2167.98 ± 18.52 ng/mL | 2.07 ± 0.12 ng/mL | 540.92 ± 9.44 ng/mL |  | 650 ± 16.4 ng/mL | 10 min | 46.8 ± 0.35 min | rapidly absorbed | C[C@@H]1O[C@@H](O[C@@H]2[C@@H](O)[C@H](OCCc3ccc(O)c(O)c3)O[C@H](CO)[C@H]2OC(=O)/C=C/c2ccc(O)c(O)c2)[C@H](O)[C@H](O)[C@H]1O [Acteoside, acteoside] | 
